Results as given in ChEMBL document CHEMBL5131416, “Solid-phase synthesis and biological evaluation of piperazine-based novel bacterial topoisomerase inhibitors” (Bioorg Med Chem Lett, 2022).
pEC50, pIC50: −log10 of the molar value. Several values for one entry are separate records, joined by “and”; a condition that tells them apart may be missing. Equal entries are not always repeated.

Legend:
[1] = tested on: Staphylococcus aureus; assay: Antibacterial activity against methicillin-susceptible Staphylococcus aureus NCTC 8325-4 assessed as inhibition of bacterial growth by broth microdilution method; assay type: functional
[2] = tested on: Staphylococcus aureus; assay: Antibacterial activity against methicillin-resistant Staphylococcus aureus CC398 assessed as inhibition of bacterial growth by broth microdilution method; assay type: functional
[3] = target: DNA gyrase (Escherichia coli, UniProt P0AES4+P0AES6); assay: Inhibition of Escherichia coli DNA gyrase by fluorescence based microtiter plate reader assay; assay type: protein-complex assay
[4] = target: DNA gyrase (Staphylococcus aureus, UniProt P0A0K8+P20831); assay: Inhibition of Staphylococcus aureus DNA gyrase supercoiling activity using pNO1 plasmid DNA as substrate incubated for 30 mins by fluorescence based microtiter plate reader assay; assay type: protein-complex assay
Chain of DNA gyrase (Staphylococcus aureus, UniProt P0A0K8+P20831) (P0A0K8 whole entry): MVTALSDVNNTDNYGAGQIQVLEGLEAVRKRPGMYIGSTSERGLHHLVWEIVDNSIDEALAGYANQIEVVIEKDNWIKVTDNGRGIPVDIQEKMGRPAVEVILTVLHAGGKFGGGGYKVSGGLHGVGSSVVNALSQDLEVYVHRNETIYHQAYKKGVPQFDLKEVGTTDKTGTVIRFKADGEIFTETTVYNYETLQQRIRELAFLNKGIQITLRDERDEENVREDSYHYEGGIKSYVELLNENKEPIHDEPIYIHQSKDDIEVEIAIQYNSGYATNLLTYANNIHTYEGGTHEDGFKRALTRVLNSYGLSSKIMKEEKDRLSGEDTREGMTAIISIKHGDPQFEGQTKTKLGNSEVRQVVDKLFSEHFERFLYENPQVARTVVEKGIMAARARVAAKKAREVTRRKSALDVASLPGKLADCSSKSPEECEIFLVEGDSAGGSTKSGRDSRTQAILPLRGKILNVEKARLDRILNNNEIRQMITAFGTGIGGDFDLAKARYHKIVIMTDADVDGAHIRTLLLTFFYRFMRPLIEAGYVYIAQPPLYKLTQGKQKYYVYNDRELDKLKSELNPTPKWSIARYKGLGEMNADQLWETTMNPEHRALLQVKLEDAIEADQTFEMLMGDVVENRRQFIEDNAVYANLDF
Chain of DNA gyrase (Staphylococcus aureus, UniProt P0A0K8+P20831) (P20831 whole entry): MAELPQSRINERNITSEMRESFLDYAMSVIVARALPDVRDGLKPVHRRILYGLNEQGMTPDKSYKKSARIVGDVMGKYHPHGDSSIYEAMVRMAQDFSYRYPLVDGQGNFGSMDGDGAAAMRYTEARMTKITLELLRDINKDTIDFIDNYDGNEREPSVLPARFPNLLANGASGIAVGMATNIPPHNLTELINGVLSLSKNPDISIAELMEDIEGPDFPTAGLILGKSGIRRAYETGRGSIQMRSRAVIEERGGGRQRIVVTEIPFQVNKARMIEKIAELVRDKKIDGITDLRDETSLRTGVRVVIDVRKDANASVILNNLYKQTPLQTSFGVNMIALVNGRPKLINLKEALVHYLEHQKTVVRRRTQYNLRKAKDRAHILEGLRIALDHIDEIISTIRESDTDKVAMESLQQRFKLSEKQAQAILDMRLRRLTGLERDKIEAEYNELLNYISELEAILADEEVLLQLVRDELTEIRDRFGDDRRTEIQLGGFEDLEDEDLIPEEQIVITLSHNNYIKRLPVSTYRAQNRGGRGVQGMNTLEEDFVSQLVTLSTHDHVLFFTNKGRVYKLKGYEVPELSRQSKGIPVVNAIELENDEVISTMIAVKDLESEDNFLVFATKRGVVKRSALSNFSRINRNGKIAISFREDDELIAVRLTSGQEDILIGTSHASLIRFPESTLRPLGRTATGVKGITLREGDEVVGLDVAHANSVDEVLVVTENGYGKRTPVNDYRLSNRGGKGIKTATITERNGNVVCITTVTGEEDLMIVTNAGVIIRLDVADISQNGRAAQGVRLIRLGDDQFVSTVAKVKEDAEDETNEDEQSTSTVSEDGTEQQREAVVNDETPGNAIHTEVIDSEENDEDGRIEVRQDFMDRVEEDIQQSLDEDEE

[5] = target: Topoisomerase IV (Staphylococcus aureus, UniProt P0C1S7+P0C1U9); assay: Inhibition of Staphylococcus aureus topoisomerase 4 using pNO1 plasmid DNA as substrate incubated for 30 mins by fluorescence based microtiter plate reader assay; assay type: protein-complex assay
Chain of Topoisomerase IV (P0C1U9 whole entry): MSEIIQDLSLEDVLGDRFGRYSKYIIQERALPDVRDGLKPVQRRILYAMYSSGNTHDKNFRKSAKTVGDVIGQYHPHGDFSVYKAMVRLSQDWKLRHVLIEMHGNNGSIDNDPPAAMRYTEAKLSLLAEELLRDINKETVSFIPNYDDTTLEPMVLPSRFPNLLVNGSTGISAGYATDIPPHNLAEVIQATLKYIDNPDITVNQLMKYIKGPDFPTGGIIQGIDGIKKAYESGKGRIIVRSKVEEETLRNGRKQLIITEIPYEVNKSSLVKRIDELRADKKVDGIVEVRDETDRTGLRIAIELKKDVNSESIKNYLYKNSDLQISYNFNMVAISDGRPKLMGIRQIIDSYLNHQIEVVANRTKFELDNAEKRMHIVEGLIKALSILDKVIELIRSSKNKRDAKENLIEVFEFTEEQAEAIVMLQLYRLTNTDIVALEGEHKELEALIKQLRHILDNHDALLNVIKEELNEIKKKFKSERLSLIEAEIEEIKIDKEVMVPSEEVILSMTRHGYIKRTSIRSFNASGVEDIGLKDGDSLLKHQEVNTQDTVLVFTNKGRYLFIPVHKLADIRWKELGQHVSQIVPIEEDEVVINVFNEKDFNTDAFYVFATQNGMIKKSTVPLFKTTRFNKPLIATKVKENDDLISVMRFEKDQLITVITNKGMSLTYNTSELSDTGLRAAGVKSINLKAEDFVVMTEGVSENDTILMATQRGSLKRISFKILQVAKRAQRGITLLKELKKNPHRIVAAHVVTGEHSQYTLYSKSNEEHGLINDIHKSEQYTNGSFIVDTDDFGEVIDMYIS
Chain of Topoisomerase IV (P0C1S7 whole entry): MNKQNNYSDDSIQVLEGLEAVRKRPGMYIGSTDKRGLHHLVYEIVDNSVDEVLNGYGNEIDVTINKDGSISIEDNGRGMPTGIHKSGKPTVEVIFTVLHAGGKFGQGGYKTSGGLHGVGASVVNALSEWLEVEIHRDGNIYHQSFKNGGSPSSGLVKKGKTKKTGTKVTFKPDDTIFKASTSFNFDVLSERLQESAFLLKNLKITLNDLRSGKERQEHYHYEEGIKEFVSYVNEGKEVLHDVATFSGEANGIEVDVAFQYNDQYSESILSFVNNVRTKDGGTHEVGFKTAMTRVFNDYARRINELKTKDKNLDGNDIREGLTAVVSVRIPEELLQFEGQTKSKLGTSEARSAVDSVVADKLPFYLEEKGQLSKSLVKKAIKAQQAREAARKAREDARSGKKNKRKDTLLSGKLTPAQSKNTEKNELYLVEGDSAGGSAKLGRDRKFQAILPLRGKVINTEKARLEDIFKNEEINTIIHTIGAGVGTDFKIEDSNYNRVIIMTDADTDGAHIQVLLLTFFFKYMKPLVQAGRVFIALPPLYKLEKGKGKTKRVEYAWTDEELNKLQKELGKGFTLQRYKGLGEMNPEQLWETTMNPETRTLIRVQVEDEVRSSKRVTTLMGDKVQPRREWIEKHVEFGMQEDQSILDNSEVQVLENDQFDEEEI

[6] = target: Voltage-gated inwardly rectifying potassium channel KCNH2 (Homo sapiens, UniProt Q12809); assay: Inhibition of hERG by fluorescence polarization assay; assay type: toxicity
Chain of Voltage-gated inwardly rectifying potassium channel KCNH2 (Q12809 whole entry): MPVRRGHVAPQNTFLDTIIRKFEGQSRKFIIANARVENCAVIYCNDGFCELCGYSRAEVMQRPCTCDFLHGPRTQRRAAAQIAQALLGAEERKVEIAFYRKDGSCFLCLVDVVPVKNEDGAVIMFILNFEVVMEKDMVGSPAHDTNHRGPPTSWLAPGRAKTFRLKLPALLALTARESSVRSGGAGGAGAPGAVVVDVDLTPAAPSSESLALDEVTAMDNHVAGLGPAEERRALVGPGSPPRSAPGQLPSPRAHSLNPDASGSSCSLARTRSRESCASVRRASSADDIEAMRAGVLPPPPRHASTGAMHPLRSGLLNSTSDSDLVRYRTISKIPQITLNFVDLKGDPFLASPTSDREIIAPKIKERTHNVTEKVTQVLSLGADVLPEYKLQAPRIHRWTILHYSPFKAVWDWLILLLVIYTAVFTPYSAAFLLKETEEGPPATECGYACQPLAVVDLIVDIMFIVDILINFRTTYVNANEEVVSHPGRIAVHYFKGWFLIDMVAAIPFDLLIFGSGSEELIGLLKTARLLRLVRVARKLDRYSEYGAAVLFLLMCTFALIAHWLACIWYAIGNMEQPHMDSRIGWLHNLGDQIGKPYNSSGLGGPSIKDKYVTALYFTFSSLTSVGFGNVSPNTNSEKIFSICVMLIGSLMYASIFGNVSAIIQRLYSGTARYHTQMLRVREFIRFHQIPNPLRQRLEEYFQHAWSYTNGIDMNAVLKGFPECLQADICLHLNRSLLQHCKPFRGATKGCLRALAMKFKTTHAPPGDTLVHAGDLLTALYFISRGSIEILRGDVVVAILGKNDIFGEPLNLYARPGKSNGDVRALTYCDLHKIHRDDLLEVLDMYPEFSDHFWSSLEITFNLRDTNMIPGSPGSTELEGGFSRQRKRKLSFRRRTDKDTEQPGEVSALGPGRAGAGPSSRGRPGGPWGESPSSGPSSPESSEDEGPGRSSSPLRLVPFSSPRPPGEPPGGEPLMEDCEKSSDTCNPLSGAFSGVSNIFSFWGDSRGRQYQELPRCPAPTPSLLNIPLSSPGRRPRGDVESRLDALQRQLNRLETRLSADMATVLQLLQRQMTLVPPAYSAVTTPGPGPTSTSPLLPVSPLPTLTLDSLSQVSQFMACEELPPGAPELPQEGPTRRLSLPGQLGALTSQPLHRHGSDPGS
Summary of the method: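 hERG inhibition was measured with a commercial Predictor hERG fluorescence-polarization kit.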

[7] = Staphylococcus aureus, NCTC 8325-4, read-out: MIC
[8] = Staphylococcus aureus, CC398, read-out: MIC

Row | Compound | MIC [1, 7] | MIC [2, 8] | pIC50 [3] | pIC50 [4] | pIC50 [5] | pEC50 [6] | MIC [2] | MIC [1] [µg/mL]
1 | COc1ccc2ncc(F)c([C@@H](O)CC[C@@H]3CCN(CCSc4cccs4)C[C@@H]3C(=O)O)c2c1 | 0.8 µM and 0.4 µg/mL | 0.2 µg/mL and 0.4 µM | 5.41 | 6.47 | 5.06 | 4.62 |  | 
2 | COc1ccc2ncc(F)c(CCCN3CCN(CCSc4cccs4)C[C@@H]3C(N)=O)c2c1 | 1.6 µM and 0.8 µg/mL |  |  |  |  | 5.70 |  | 
3 | COc1ccc2ncc(F)c(CCCN3CCN(CCCc4ccccc4)C[C@@H]3C(=O)O)c2c1 | 1.7 µM and 0.8 µg/mL | 0.4 µg/mL and 0.9 µM |  | 6.34 | 4.99 | 4.77 |  | 
4 | COc1ccc2ncc(F)c(CCCN3CCN(CCSc4cccs4)C[C@@H]3C(=O)O)c2c1 | 0.8 µM and 0.4 µg/mL | 0.2 µg/mL and 0.4 µM | 5.27 | 6.43 | 5.12 | 4.77 |  | 
5 | COc1ccc2ncc(F)c(/C=C/CN3CCN(CCSc4cccs4)C[C@@H]3C(=O)O)c2c1 | 3.1 µM and 1.5 µg/mL | 0.8 µg/mL and 1.6 µM |  | 6.17 | 5.74 | > 4.52 |  | 
6 | COc1ccc2ncc(F)c(CCCN3CCN(CCCCc4ccccc4)C[C@@H]3C(=O)O)c2c1 | 12.9 µM and 6.2 µg/mL | 3.1 µg/mL and 6.5 µM |  | 6.43 | 5.42 | 4.68 |  | 
7 | COc1ccc2ncc(F)c(CCCN3CCN(C/C=C/c4cc(F)ccc4F)C[C@@H]3C(=O)O)c2c1 | 0.4 µM and 0.2 µg/mL | 0.1 µg/mL and 0.2 µM | 5.19 | 6.55 | 5.62 | 4.60 |  | 
8 | COc1ccc2ncc(F)c(CCCN3CCN(CCSc4cccs4)C[C@H]3C(=O)O)c2c1 | 6.3 µM and 3.1 µg/mL | 1.6 µg/mL and 3.3 µM |  |  |  | 4.59 |  | 
9 | COC(=O)[C@H]1CN(CCSc2cccs2)CCN1CCCc1c(F)cnc2ccc(OC)cc12 | > 99.3 µM and > 50 µg/mL | > 50 µg/mL and > 99.3 µM | 4.73 | 3.52 |  | 5.70 |  | 
10 | COc1ccc2ncc(F)c(CCCN3CCN(Cc4ccccc4)C[C@@H]3C(=O)O)c2c1 | > 114 µM and > 50 µg/mL |  |  |  |  | 4.60 |  | 
11 | COC(=O)[C@@H]1CN(CCSc2cccs2)CCN1CCCc1c(F)cnc2ccc(OC)cc12 | > 99.3 µM and > 50 µg/mL | > 50 µg/mL and > 99.3 µM |  |  |  | 5.40 |  | 
12 | COc1ccc2ncc(F)c(CCCN3CCN(C(=O)CCc4ccccc4)C[C@@H]3C(=O)O)c2c1 | > 104 µM and > 50 µg/mL | > 50 µg/mL and > 104 µM |  |  |  |  |  | 
13 | COc1ccc2ncc(F)c(CCCN3CCN(C(=O)CSc4ccccc4)C[C@@H]3C(=O)O)c2c1 | > 100 µM and > 50 µg/mL |  |  |  |  | > 4.52 |  | 
14 | COc1ccc2ncc(F)c(CCCN3CCN(C/C=C/c4ccccc4)C[C@@H]3C(=O)O)c2c1 | 1.7 µM and 0.8 µg/mL | 0.2 µg/mL and 0.4 µM |  | 6.72 | 5.47 | 4.42 |  | 
15 | COc1ccc2ncc(F)c(CCCN3CCN(CCSc4cccs4)C[C@@H]3C(=O)NC(=O)CC(=O)O)c2c1 | 21.8 µM and 12.5 µg/mL | 12.5 µg/mL and 21.8 µM |  |  |  | 6.30 |  | 
16 | COc1ccc2ncc(F)c(CCCN3CCN(CCc4ccccc4)C[C@@H]3C(=O)O)c2c1 | 14 µM and 6.3 µg/mL | 3.1 µg/mL and 6.9 µM |  | 6.27 | 4.90 | 4.06 |  | 
17 | COc1ccc2ncc(F)c(CCCN3CCN(CCSc4cccs4)[C@@H](C(=O)O)C3)c2c1 | 6.3 µM and 3.1 µg/mL | 1.6 µg/mL and 3.3 µM |  |  |  | > 4.52 |  | 
18 | COc1ccc2ncc(F)c(C#CCN3CCN(CCSc4cccs4)C[C@@H]3C(=O)O)c2c1 | 51.5 µM and 25 µg/mL | 12.5 µg/mL and 25.7 µM |  | 6.32 | 5.61 | > 4.52 |  | 
19 | COc1ccc2ncc(F)c(CCCN3CCN(C(=O)CSc4cccs4)C[C@@H]3C(=O)O)c2c1 | > 99.3 µM and > 50 µg/mL | > 50 µg/mL and > 99.3 µM |  |  |  | 5.15 |  | 
20 | COc1ccc2ncc(F)c(/C=C\CN3CCN(CCSc4cccs4)C[C@@H]3C(=O)O)c2c1 | 25.6 µM and 12.5 µg/mL | 3.1 µg/mL and 6.4 µM |  | 6.55 | 5.00 | > 4.52 |  | 
21 | COc1ccc2ncc(F)c(C(O)CCN3CCN(CCSc4cccs4)C[C@@H]3C(=O)O)c2c1 (mixture of isomers; 19) | 24.7 µM and 12.5 µg/mL |  |  |  |  | > 4.52 | 0.8 ug ml-1 and 1.6 uM | 
22 | COc1ccc2ncc(F)c(C(O)CCN3CCN(CCSc4cccs4)C[C@@H]3C(=O)O)c2c1 (mixture of isomers; 20) |  |  |  |  |  |  | 6.2 ug ml-1 and 12.3 uM | 12.5
